Experimental data published in ChEMBL document CHEMBL3352384, “Synthesis and biological activity of new salicylanilide N,N-disubstituted carbamates and thiocarbamates” (Bioorg Med Chem, 2014).
≈ marks a conversion by molar mass, not a printed value.

Experiments:
Enterococcus sp. [1] = test: Antimicrobial activity against Enterococcus sp. J 14365/08 after 24 hrs by microdilution method; type: functional; conditions: J 14365/08, 24 h
How it was run: (§1)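 Broth microdilution in Mueller-Hinton broth, compounds dissolved in DMSO, final concentrations 500 to 0.49 µM. Benzylpenicillin and bacitracin were run as comparators. MIC was taken as 95% (IC95) or greater growth reduction versus control. Each determination was done twice.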

Mycobacterium avium [2] = test: Antimycobacterial activity against Isoniazid, rifampicin, ofloxacin and ethambutol-resistant Mycobacterium avium 330/88 assessed as complete growth inhibition after 21 days; type: functional; conditions: 330/88, 504 h
How it was run: (§2)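 M. tuberculosis 331/88 (H37Rv) inoculum diluted 10-3, M. avium 330/88 diluted 10-5. MIC is the lowest concentration giving complete growth inhibition. Isoniazid and p-aminosalicylic acid as references. Quadruplicate, repeated twice.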

Mycobacterium avium [3] = test: Antimycobacterial activity against Isoniazid, rifampicin, ofloxacin and ethambutol-resistant Mycobacterium avium 330/88 assessed as complete growth inhibition after 14 days; type: functional; conditions: 330/88, 336 h; how it was run: as §2
[4] = test system: Staphylococcus epidermidis; test: Antimicrobial activity against Staphylococcus epidermidis H 6966/08 after 24 hrs by microdilution method; type: functional; conditions: H 6966/08, 24 h; how it was run: as §1
[5] = Selectivity index, ratio of IC50 for human HepG2 cells to MIC for Mycobacterium tuberculosis H37Rv; type: toxicity, cell-based; conditions: read-out: Selectivity Index
How it was run: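 Selectivity index = HepG2 IC50 / MIC. HepG2 cells (passage 3–4) grown in Eagle's MEM with 10% FBS, L-glutamine and non-essential amino acids. Compounds added from DMSO, eight concentrations in triplicate, tetrazolium-reduction colorimetric read-out.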

Mycobacterium kansasii [6] = test: Antimycobacterial activity against Mycobacterium kansasii 235/80 assessed as complete growth inhibition after 7 days; type: functional; conditions: 235/80, 168 h
How it was run: (§3)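 Dilutions of M. kansasii inoculum were 10-4 for strain 235/80 and 10-5 for clinical isolate 6509/96. MIC was the lowest concentration giving complete growth inhibition, run in quadruplicate and repeated twice.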

[7] = Selectivity index, ratio of IC50 for human HepG2 cells to MIC for methicillin-resistant Staphylococcus aureus H 5996/08
How it was run: (§4)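 Selectivity index = HepG2 IC50 / MIC. HepG2 cells (passage 3–4) grown in Eagle's MEM with 10% FBS, L-glutamine and non-essential amino acids. Compounds added from DMSO, eight concentrations in triplicate, tetrazolium-reduction colorimetric read-out. IC50 is the concentration reducing viability to 50% of control; 10% DMSO as 0% viability.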

Staphylococcus aureus [8] = test: Antimicrobial activity against methicillin-resistant Staphylococcus aureus H 5996/08 after 48 hrs by microdilution method; type: functional; conditions: H 5996/08, 48 h
How it was run: (§5)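 Mueller-Hinton broth microdilution; compounds dissolved in DMSO, final concentrations 500 to 0.49 µM. […] Benzylpenicillin and bacitracin as comparators. Each determination done twice.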

[9] = Selectivity index, ratio of IC50 for human HepG2 cells to MIC for Trichophyton mentagrophytes 445
Staphylococcus aureus [10] = test: Antimicrobial activity against Staphylococcus aureus CCM 4516/08 after 24 hrs by microdilution method; type: functional; conditions: CCM 4516/08, 24 h; how it was run: as §5
Staphylococcus aureus [11] = test: Antimicrobial activity against methicillin-resistant Staphylococcus aureus H 5996/08 after 24 hrs by microdilution method; type: functional; conditions: H 5996/08, 24 h; how it was run: as §5
[12] = test system: Mycobacterium tuberculosis; test: Antimycobacterial activity against Mycobacterium tuberculosis H37Rv 331/88 assessed as complete growth inhibition after 21 days; type: functional; conditions: H37Rv 331/88, 504 h; how it was run: as §2
[13] = test system: Mycobacterium tuberculosis; test: Antimycobacterial activity against Mycobacterium tuberculosis H37Rv 331/88 assessed as complete growth inhibition after 14 days; type: functional; conditions: H37Rv 331/88, 336 h; how it was run: as §2
[14] = test system: Staphylococcus epidermidis; test: Antimicrobial activity against Staphylococcus epidermidis H 6966/08 after 48 hrs by microdilution method; type: functional; conditions: H 6966/08, 48 h; how it was run: as §1
[15] = test system: Trichophyton mentagrophytes; test: Antimicrobial activity against Trichophyton mentagrophytes 445 after 72 hrs by microdilution method; type: functional; conditions: Trichophyton mentagrophytes, 445, 72 h
How it was run: (§6)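 Broth microdilution in RPMI 1640 with glutamine, with fluconazole and amphotericin B as references. For filamentous fungi, MIC is expressed as the IC50, i.e. the concentration giving 50% growth reduction versus control. Each determination was done twice.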

[16] = Selectivity index, ratio of IC50 for human HepG2 cells to MIC for atypical mycobacteria; how it was run: as §4
HepG2 = test: Cytotoxicity against human HepG2 cells assessed as reduction in cell viability after 24 hrs by MTS assay; type: cell-based; conditions: HepG2, 24 h
How it was run: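 HepG2 hepatocellular carcinoma cells (passage 3–4) were grown in Eagle's MEM with 10% FBS, 1% L-glutamine and non-essential amino acids. Compounds were added from DMSO at eight concentrations in triplicate, with 10% DMSO as the 0% viability control. Viability was read by tetrazolium salt reduction (CellTiter 96 AQueous One). IC50 is the concentration reducing viability to 50% of control.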

Staphylococcus aureus [17] = test: Antimicrobial activity against Staphylococcus aureus CCM 4516/08 after 48 hrs by microdilution method; type: functional; conditions: CCM 4516/08, 48 h; how it was run: as §5
Enterococcus sp. [18] = test: Antimicrobial activity against Enterococcus sp. J 14365/08 after 48 hrs by microdilution method; type: functional; conditions: J 14365/08, 48 h; how it was run: as §1
[19] = test system: Trichophyton mentagrophytes; test: Antimicrobial activity against Trichophyton mentagrophytes 445 after 120 hrs by microdilution method; type: functional; conditions: Trichophyton mentagrophytes, 445, 120 h; how it was run: as §6
Mycobacterium kansasii [20] = test: Antimycobacterial activity against clinical isolate Mycobacterium kansasii 6509/96 assessed as complete growth inhibition after 7 days; type: functional; conditions: 6509/96, 168 h; how it was run: as §3
Mycobacterium kansasii [21] = test: Antimycobacterial activity against clinical isolate Mycobacterium kansasii 6509/96 assessed as complete growth inhibition after 14 days; type: functional; conditions: 6509/96, 336 h; how it was run: as §3
Mycobacterium kansasii [22] = test: Antimycobacterial activity against clinical isolate Mycobacterium kansasii 6509/96 assessed as complete growth inhibition after 21 days; type: functional; conditions: 6509/96, 504 h; how it was run: as §3
Mycobacterium kansasii [23] = test: Antimycobacterial activity against Mycobacterium kansasii 235/80 assessed as complete growth inhibition after 21 days; type: functional; conditions: 235/80, 504 h; how it was run: as §3
Mycobacterium kansasii [24] = test: Antimycobacterial activity against Mycobacterium kansasii 235/80 assessed as complete growth inhibition after 14 days; type: functional; conditions: 235/80, 336 h; how it was run: as §3
[25] = Inhibition of Mycobacterium tuberculosis H37Rv isocitrate lyase assessed as glyoxylate phenyl hydrazone formation at 10 uM

Row | Compound | MIC (Enterococcus sp. [1]) [µM] | MIC (Mycobacterium avium [2]) [µM] | MIC (Mycobacterium avium [3]) [µM] | MIC [4] [µM] | selectivity ratio [5] | MIC (Mycobacterium kansasii [6]) [µM] | Selectivity Index [7] | MIC (Staphylococcus aureus [8]) [µM] | Selectivity Index [9] | MIC (Staphylococcus aureus [10]) [µM] | MIC (Staphylococcus aureus [11]) [µM] | MIC [12] [µM] | MIC [13] [µM] | MIC [14] [µM] | MIC [15] [µM] | Selectivity Index [16] | IC50 (HepG2) [µM] | MIC (Staphylococcus aureus [17]) [µM] | MIC (Enterococcus sp. [18]) [µM] | MIC [19] [µM] | further results
1 | CN(C)C(=S)Oc1ccc(Cl)cc1C(=O)Nc1ccc(F)cc1 | > 500 | 32 (≈ 11.3 µg/mL) | 32 (≈ 11.3 µg/mL) | 31.2 (≈ 11 µg/mL) | 7.3 | 16 (≈ 5.65 µg/mL) | 3.7 | 31.2 (≈ 11 µg/mL) | 15 | 15.6 (≈ 5.51 µg/mL) | 31.2 (≈ 11 µg/mL) | 16 (≈ 5.65 µg/mL) | 8 (≈ 2.82 µg/mL) | 31.2 (≈ 11 µg/mL) | 7.81 (≈ 2.76 µg/mL) | 3.7 | 117 | 31.2 (≈ 11 µg/mL) | > 500 | 7.81 (≈ 2.76 µg/mL) | MIC (Mycobacterium kansasii [20]): 16 µM (≈ 5.65 µg/mL); MIC (Mycobacterium kansasii [21]): 32 µM (≈ 11.3 µg/mL); MIC (Mycobacterium kansasii [22]): 32 µM (≈ 11.3 µg/mL); MIC (Mycobacterium kansasii [23]): 32 µM (≈ 11.3 µg/mL); MIC (Mycobacterium kansasii [24]): 32 µM (≈ 11.3 µg/mL); inhibition [25]: 7%
2 | CN(C)C(=S)Oc1ccc(Cl)cc1C(=O)Nc1ccc(C(F)(F)F)cc1 | > 500 | 16 (≈ 6.45 µg/mL) | 16 (≈ 6.45 µg/mL) | 31.2 (≈ 12.6 µg/mL) | 16.8 | 16 (≈ 6.45 µg/mL) | 8.6 | 7.81 (≈ 3.15 µg/mL) | <1 | 7.81 (≈ 3.15 µg/mL) | 7.81 (≈ 3.15 µg/mL) | 4 (≈ 1.61 µg/mL) | 4 (≈ 1.61 µg/mL) | 31.2 (≈ 12.6 µg/mL) | 500 (≈ 201 µg/mL) | 2.1 | 67.3 | 7.81 (≈ 3.15 µg/mL) | > 500 | 500 (≈ 201 µg/mL) | MIC (Mycobacterium kansasii [20]): 16 µM (≈ 6.45 µg/mL); MIC (Mycobacterium kansasii [21]): 32 µM (≈ 12.9 µg/mL); MIC (Mycobacterium kansasii [22]): 32 µM (≈ 12.9 µg/mL); MIC (Mycobacterium kansasii [23]): 32 µM (≈ 12.9 µg/mL); MIC (Mycobacterium kansasii [24]): 32 µM (≈ 12.9 µg/mL); inhibition [25]: 12%
3 | CN(C)C(=S)Oc1ccc(Cl)cc1C(=O)Nc1ccc(Br)cc1 | > 500 | 16 (≈ 6.62 µg/mL) | 16 (≈ 6.62 µg/mL) | 0.49 (≈ 0.203 µg/mL) | 10.7 | 16 (≈ 6.62 µg/mL) | 174.8 | 0.49 (≈ 0.203 µg/mL) | 843.9 | 0.49 (≈ 0.203 µg/mL) | 0.49 (≈ 0.203 µg/mL) | 8 (≈ 3.31 µg/mL) | 8 (≈ 3.31 µg/mL) | 0.49 (≈ 0.203 µg/mL) | 1.95 (≈ 0.807 µg/mL) | 2.7 | 85.6 | 0.49 (≈ 0.203 µg/mL) | > 500 | 1.95 (≈ 0.807 µg/mL) | MIC (Mycobacterium kansasii [20]): 16 µM (≈ 6.62 µg/mL); MIC (Mycobacterium kansasii [21]): 32 µM (≈ 13.2 µg/mL); MIC (Mycobacterium kansasii [22]): 32 µM (≈ 13.2 µg/mL); MIC (Mycobacterium kansasii [23]): 16 µM (≈ 6.62 µg/mL); MIC (Mycobacterium kansasii [24]): 16 µM (≈ 6.62 µg/mL); inhibition [25]: 11%
